Reference: ChEMBL document CHEMBL3763045, “Design, Synthesis, and Pharmacological Evaluation of Novel N-Acylhydrazone Derivatives as Potent Histone Deacetylase 6/8 Dual Inhibitors” (J Med Chem, 2016)
Values after ≈ are worked out from the molar mass of the structure shown. Active and inactive are the calls of the source. No cut-off for these calls is given here.

Experiments:
[1] = Aqueous solubility of the compound in buffer at pH 7.4 after 24 hrs by spectrophotometric method; type: physicochemical
Procedure, shortened: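 Water solubility in pH 7.4 buffer, measured spectrophotometrically by the method of Schneider and coworkers.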

[2] = target: Histone deacetylase (Rattus norvegicus) (UniProt Q6P6W3+Q99P99+Q99P96+Q4QQW4+Q99P97+Q5RJZ2+B1WBY8); assay: Inhibition of HDAC in rat liver at 1 uM by fluorimetry
Procedure, shortened: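 Rat liver HDAC preparation, non-selective enzyme assay, test compounds at 1 µM; % inhibition is the mean of two experiments.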

Histone deacetylase 1 = Histone deacetylase 1 (Homo sapiens, UniProt Q13547); assay: Inhibition of recombinant human HDAC1 by fluorimetry
Chain of Histone deacetylase 1 (Q13547 whole entry): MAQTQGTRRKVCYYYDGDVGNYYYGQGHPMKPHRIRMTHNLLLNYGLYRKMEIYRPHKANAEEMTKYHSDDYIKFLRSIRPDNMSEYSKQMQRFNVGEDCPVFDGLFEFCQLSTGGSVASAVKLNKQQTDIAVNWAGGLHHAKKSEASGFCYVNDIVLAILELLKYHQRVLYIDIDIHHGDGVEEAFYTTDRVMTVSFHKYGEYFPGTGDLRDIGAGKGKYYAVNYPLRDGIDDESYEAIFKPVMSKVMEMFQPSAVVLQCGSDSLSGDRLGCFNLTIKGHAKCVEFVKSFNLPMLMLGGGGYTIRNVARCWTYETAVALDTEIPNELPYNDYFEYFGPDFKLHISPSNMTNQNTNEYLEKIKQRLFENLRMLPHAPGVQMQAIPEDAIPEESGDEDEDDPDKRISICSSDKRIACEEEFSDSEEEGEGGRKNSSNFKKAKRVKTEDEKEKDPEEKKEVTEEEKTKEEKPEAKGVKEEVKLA

[3] = target: T1, Protein deacetylase HDAC6 (Homo sapiens, UniProt Q9UBN7); assay: Inhibition of recombinant human HDAC6 by fluorimetry
T1 sequence (Q9UBN7 whole entry): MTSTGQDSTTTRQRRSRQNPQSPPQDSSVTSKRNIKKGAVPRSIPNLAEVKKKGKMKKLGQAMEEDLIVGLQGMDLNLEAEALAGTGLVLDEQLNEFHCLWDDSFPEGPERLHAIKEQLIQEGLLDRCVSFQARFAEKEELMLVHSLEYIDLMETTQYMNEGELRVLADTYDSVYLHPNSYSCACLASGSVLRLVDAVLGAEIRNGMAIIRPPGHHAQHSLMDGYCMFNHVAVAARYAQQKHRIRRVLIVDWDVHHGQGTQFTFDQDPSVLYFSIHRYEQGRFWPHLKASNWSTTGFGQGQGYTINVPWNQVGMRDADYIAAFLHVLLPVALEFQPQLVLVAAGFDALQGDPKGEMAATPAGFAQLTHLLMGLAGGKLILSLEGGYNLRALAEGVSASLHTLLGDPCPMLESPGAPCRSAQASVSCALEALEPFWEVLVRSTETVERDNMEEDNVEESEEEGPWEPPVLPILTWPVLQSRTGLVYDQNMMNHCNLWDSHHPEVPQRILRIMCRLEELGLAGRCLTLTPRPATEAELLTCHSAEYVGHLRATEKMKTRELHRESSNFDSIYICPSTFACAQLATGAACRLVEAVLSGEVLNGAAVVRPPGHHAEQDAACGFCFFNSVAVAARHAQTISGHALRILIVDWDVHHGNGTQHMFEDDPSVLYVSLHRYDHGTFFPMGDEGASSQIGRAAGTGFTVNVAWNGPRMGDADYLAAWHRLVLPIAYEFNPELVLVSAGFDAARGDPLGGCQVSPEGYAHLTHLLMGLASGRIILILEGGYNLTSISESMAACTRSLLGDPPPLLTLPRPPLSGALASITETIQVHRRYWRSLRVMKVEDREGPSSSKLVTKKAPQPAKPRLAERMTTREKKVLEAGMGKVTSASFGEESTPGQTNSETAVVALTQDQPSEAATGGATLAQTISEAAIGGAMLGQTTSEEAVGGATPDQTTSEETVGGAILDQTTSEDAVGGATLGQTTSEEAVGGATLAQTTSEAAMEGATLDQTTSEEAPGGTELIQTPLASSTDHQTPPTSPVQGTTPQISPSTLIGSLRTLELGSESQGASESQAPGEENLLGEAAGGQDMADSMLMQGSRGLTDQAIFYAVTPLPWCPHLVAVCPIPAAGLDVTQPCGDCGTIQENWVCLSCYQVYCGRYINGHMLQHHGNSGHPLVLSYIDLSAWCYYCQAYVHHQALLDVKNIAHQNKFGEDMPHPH

HepG2 [4] = assay: Antiproliferative activity against human HepG2 cells assessed as reduction in cell viability at 40 uM after 48 hrs by MTS assay; type: functional, cell-based
Histone deacetylase = assay: Inhibition of HDAC in rat liver by fluorimetry
Procedure, shortened: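 Rat liver HDAC IC50 from a six-point enzyme assay, three-fold serial dilution starting at 3 µM or 1 µM depending on compound; mean of two experiments ± SD.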

MCF7 = assay: Antiproliferative activity against human MCF7 cells assessed as reduction in cell viability at 40 uM after 48 hrs by MTS assay; type: functional, cell-based
Procedure, shortened: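 MCF-7 cells exposed at 40 µM for 48 h, viability by MTS; ANOVA with Tukey's post-test against control.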

HT-144 = assay: Antiproliferative activity against human HT144 cells assessed as reduction in cell viability at 40 uM after 48 hrs by MTS assay; type: functional, cell-based
Histone deacetylase 2 = Histone deacetylase 2 (Homo sapiens, UniProt Q92769); assay: Inhibition of recombinant human HDAC2 by fluorimetry
Chain of Histone deacetylase 2 (Q92769 whole entry): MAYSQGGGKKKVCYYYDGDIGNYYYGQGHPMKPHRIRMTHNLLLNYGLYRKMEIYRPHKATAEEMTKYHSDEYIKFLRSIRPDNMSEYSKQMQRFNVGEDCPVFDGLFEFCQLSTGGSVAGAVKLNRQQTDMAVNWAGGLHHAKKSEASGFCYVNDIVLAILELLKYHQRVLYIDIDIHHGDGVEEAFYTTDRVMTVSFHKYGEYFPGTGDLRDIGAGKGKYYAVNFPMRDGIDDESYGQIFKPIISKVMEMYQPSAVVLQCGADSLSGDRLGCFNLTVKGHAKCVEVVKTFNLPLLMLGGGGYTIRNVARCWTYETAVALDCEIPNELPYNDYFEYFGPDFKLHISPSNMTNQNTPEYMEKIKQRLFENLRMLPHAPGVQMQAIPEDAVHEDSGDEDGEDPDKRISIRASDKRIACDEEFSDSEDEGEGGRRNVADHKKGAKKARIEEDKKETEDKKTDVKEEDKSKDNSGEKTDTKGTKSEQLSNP

Histone deacetylase 8 = target: T2, Histone deacetylase 8 (Homo sapiens, UniProt Q9BY41); assay: Inhibition of recombinant human HDAC8 by fluorimetry
T2 sequence (Q9BY41 whole entry): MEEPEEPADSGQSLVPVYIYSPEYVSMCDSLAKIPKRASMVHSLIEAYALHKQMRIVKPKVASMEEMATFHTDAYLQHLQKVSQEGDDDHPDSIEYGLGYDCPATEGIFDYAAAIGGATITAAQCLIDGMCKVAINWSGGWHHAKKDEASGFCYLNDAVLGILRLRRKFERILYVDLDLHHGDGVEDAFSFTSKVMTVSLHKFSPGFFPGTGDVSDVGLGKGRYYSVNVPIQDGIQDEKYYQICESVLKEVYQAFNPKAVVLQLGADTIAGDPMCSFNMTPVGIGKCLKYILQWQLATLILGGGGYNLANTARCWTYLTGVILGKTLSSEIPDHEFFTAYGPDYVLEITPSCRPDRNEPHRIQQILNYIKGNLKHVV

[5] = Chemical stability of the compound in acidic buffer assessed as compound hydrolysis at pH 2 measured for 240 mins by HPLC-PDA analysis; type: physicochemical; conditions: pH 2, 4 h
Procedure, shortened: (§1)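 Compounds stirred in pH 7.4 or pH 2 buffer at 37 °C for 240 min; percentage of compound recovered followed over time (30 min and 4 h points). Triplicate runs, values averaged.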

[6] = Antiproliferative activity against human HT144 cells assessed as reduction in cell viability after 48 hrs by MTS assay; type: functional, cell-based; conditions: HT-144, 48 h
[7] = Chemical stability of the compound in acidic buffer assessed as compound recovery at pH 2 after 30 mins by HPLC-PDA analysis; type: physicochemical; procedure, shortened: as §1
HepG2 [8] = assay: Antiproliferative activity against human HepG2 cells assessed as reduction in cell viability after 48 hrs by MTS assay; type: functional, cell-based; conditions: HepG2, 48 h
[9] = Chemical stability of compound in phosphate dibasic buffer assessed as compound degradation at pH 7.4 by HPLC-PDA analysis; type: physicochemical; conditions: read-out: Drug degradation; procedure, shortened: as §1
HepG2 [10] = assay: Induction of apoptosis in human HepG2 cells at 5 to 10 uM after 24 hrs by TUNEL assay; type: functional, cell-based
Procedure, shortened: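 HepG2 cells treated 24 h (5 and 10 µM for TUNEL, 5 µM for caspase 3/7). Apoptosis scored by flow cytometry as TUNEL-positive frequency and as cells with activated caspase 3/7. Doxorubicin positive control; ANOVA with Tukey's post-test.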

HepG2 [11] = assay: Effect on cell cycle distribution in human HepG2 cells assessed as decrease in S phase at 5 to 10 uM after 24 to 48 hrs by propidium iodide staining-based flow cytometry; type: functional
Procedure, shortened: (§2)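 Cell cycle of HepG2 cells by flow cytometry after 5 or 10 µM for 24 and 48 h, giving SubG1, G0/G1, S and G2/M fractions. ANOVA with Tukey's post-test against control.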

HepG2 [12] = assay: Effect on cell cycle distribution in human HepG2 cells assessed as accumulation at SubG1 phase at 5 to 10 uM after 24 to 48 hrs by propidium iodide staining-based flow cytometry; type: functional; procedure, shortened: as §2
[13] = Chemical stability of the compound in acidic buffer assessed as compound recovery at pH 2 after 4 hrs by HPLC-PDA analysis; type: physicochemical; conditions: buffer, pH 2, 4 h; procedure, shortened: as §1
HepG2 [14] = assay: Effect on cell cycle distribution in human HepG2 cells assessed as decrease in G0/G1 phase at 5 to 10 uM after 24 to 48 hrs by propidium iodide staining-based flow cytometry; type: functional; procedure, shortened: as §2
[15] = target: T3, Protein deacetylase HDAC6 (Homo sapiens) (UniProt Q9UBN7); assay: Inhibition of HDAC6 in human Calu1 cells assessed as induction of tubulin acetylation at 15 to 54 nM after 24 hrs by Western blotting analysis; type: cell-based; conditions: Calu-1
T3 sequence (whole entry): T1 sequence (Q9UBN7 whole entry)
Procedure, shortened: (§3)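 Calu-1 and A549 cells treated 24 h, acetylated tubulin detected by western blot with GAPDH as loading control. DMSO vehicle control; one representative of three independent experiments.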

HepG2 [16] = assay: Effect on cell cycle distribution in human HepG2 cells assessed as accumulation at G2/M phase at 5 uM after 24 and 48 hrs by propidium iodide staining-based flow cytometry; type: functional; procedure, shortened: as §2
[17] = Lipophilicity, logD of the compound at pH 7.4 after 4 hrs; type: physicochemical; conditions: buffer
Calu-1 = assay: Inhibition of cell migration in human Calu1 cells at 15 and 30 nM after 48 hrs by scratch test; type: functional, cell-based
Procedure, shortened: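 Calu-1 migration by scratch test after 48 h treatment. DMSO vehicle control; one representative of three independent experiments.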

[18] = target: T3, Protein deacetylase HDAC6 (Homo sapiens); assay: Inhibition of HDAC6 in human A549 cells assessed as induction of tubulin acetylation at 15 to 54 nM after 24 hrs by Western blotting analysis; type: cell-based; procedure, shortened: as §3
[19] = Ionization constant, pKa of the compound in buffer measured over 3 hrs by UV spectrometry; type: physicochemical

COC(=O)c1cccc(/C=N/N(C)C(=O)c2ccc(N(C)C)cc2)c1
solubility at 24 h [1]: 8.2 µM (≈ 2.78 µg/mL)

CN(/N=C/c1ccc(C(=O)O)cc1)C(=O)c1ccc(N(C)C)cc1
solubility at 24 h [1]: > 67 µM | inhibition [2]: -8.7%

CN(C)c1ccc(C(=O)N/N=C/c2cccc(C(=O)NO)c2)cc1
solubility at 24 h [1]: > 67 µM | IC50 (Histone deacetylase 1): > 10000 nM | IC50 [3]: 390 nM | Activity (HepG2 [4]): Active | IC50 (Histone deacetylase): 1200 nM | Activity (MCF7): Active | inhibition [2]: 66% | Activity (HT-144): Active | IC50 (Histone deacetylase 2): > 10000 nM | IC50 (Histone deacetylase 8): 2200 nM

COC(=O)c1ccc(/C=N/NC(=O)c2ccc(N(C)C)cc2)cc1
solubility at 24 h [1]: 1.7 µM (≈ 0.553 µg/mL)

CN(C)c1ccc(C(=O)N/N=C/c2ccc(C(=O)O)cc2)cc1
solubility at 24 h [1]: > 77 µM | inhibition [2]: -9.1%

C/C(=N\N(C)C(=O)c1ccc(N(C)C)cc1)c1ccc(C(=O)NO)cc1
solubility at 24 h [1]: 122 µM (≈ 43.2 µg/mL) | Stability [5]: Unstable | IC50 (Histone deacetylase 1): > 3000 nM | IC50 [3]: 97 nM | IC50 [6]: 51600 nM | Activity (HepG2 [4]): Active | Activity (MCF7): Active | Stability ([7]; buffer, pH 2, 0.5 h): Unstable | Activity (HT-144): Active | IC50 (HepG2 [8]): 30300 nM | IC50 (Histone deacetylase 2): > 3000 nM | IC50 (Histone deacetylase 8): 54 nM | degraded [9]: > 15%

C/C(=N\NC(=O)c1ccc(N(C)C)cc1)c1ccc(C(=O)NO)cc1
solubility at 24 h [1]: 6.2 µM (≈ 2.11 µg/mL) | Activity (HepG2 [10]): Active | Stability [5]: Unstable | IC50 (Histone deacetylase 1): > 3000 nM | Activity (HepG2 [11]): Active | IC50 [3]: 56 nM | Activity (HepG2 [12]): Active | Stability [13]: Unstable | IC50 [6]: 20000 nM | Activity (HepG2 [4]): Active | Activity (MCF7): Active | Activity (HepG2 [14]): Active | remaining at 0.5 h ([7]; acidic buffer, pH 2, read-out: Drug recovery): 6% | Activity (HT-144): Active | IC50 (HepG2 [8]): 11500 nM | IC50 (Histone deacetylase 2): > 3000 nM | IC50 (Histone deacetylase 8): 110 nM | degraded [9]: > 15%

CN(C)c1ccc(C(=O)N/N=C/c2cccc(C(=O)O)c2)cc1
solubility at 24 h [1]: > 70 µM

COC(=O)c1ccc(/C=N/N(C)C(=O)c2ccc(N(C)C)cc2)cc1
solubility at 24 h [1]: 1.4 µM (≈ 0.475 µg/mL)

COC(=O)c1cccc(/C=N/NC(=O)c2ccc(N(C)C)cc2)c1
solubility at 24 h [1]: 3.7 µM (≈ 1.2 µg/mL) | inhibition [2]: -4.6%

CN(C)c1ccc(C(=O)N/N=C/c2ccc(C(=O)NO)cc2)cc1
solubility at 24 h [1]: 15 µM (≈ 4.9 µg/mL) | Stability [5]: Unstable | IC50 (Histone deacetylase 1): > 3000 nM | Activity (HepG2 [11]): Active | inhibition [15]: Active | IC50 [3]: 15 nM | Activity (HepG2 [12]): Active | Activity (HepG2 [16]): Active | IC50 [6]: 21200 nM | Activity (HepG2 [4]): Active | IC50 (Histone deacetylase): 21 nM | Activity (MCF7): Active | logD at 4 h [17]: 0.68 | inhibition (Calu-1): Active | inhibition [2]: 90.4% | Activity (HepG2 [14]): Active | Activity (HT-144): Active | inhibition [18]: Active | IC50 (HepG2 [8]): 9480 nM | IC50 (Histone deacetylase 2): > 3000 nM | pKa at 3 h [19]: 8.1 | IC50 (Histone deacetylase 8): 230 nM | degraded [9]: > 15%

CN(/N=C/c1cccc(C(=O)O)c1)C(=O)c1ccc(N(C)C)cc1
solubility at 24 h [1]: > 67 µM | inhibition [2]: -5.8%

CN(/N=C/c1cccc(C(=O)NO)c1)C(=O)c1ccc(N(C)C)cc1
solubility at 24 h [1]: > 70 µM | IC50 (Histone deacetylase 1): > 10000 nM | IC50 [3]: 2500 nM | Activity (HepG2 [4]): Active | Activity (MCF7): Active | inhibition [2]: 33.4% | Activity (HT-144): Active | IC50 (Histone deacetylase 2): > 10000 nM | IC50 (Histone deacetylase 8): 2000 nM
